Measured values reported in ChEMBL document CHEMBL4364301 (Eur J Med Chem, 2019).

Legend:
Format in all cases: functional
[1] = test system: LNCaP; test: Antiproliferative activity against human LNCAP cells assessed as T/C value at 1 x 10^1 uM incubated for 96 hrs by propidium iodide based 2D monolayer assay
Summary of the method: (§1)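 Cells were kept in RPMI 1640 with 25 mM HEPES, 10% FCS and gentamicin at 37 °C under 5% CO2, and plated at 4,000-20,000 cells/well. After 24 h recovery, compound in medium or medium alone (control wells) was added at 10 half-log concentrations from 0.0032 to 100 µM, in triplicate, with at most 0.3% DMSO. After 96 h, wells were PBS-washed, stained with 7 µg/ml PI and 0.1% Triton X-100, and fluorescence read at 530/620 nm. IC50 came from a 4-parameter fit, geometric mean.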

[2] = test system: CWR22R; test: Antiproliferative activity against human 22Rv1 cells assessed as T/C value at 1 x 10^1 uM incubated for 96 hrs by propidium iodide based 2D monolayer assay; summary of the method: as §1
[3] = test system: DU-145; test: Antiproliferative activity against human DU145 cells assessed as T/C value at 1 x 10^-2 uM incubated for 96 hrs by propidium iodide based 2D monolayer assay
Summary of the method: as §1, with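 “After” for “Cells were kept in RPMI 1640 with 25 mM HEPES, 10% FCS and gentamicin at 37 °C under 5% CO2, and plated at 4,000-20,000 cells/well. After”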

[4] = test system: CWR22R; test: Antiproliferative activity against human 22Rv1 cells assessed as reduction in cell growth incubated for 96 hrs by propidium iodide based 2D monolayer assay; conditions: 22Rv1, 96 h
Summary of the method: as §1, with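 “After” for “Cells were kept in RPMI 1640 with 25 mM HEPES, 10% FCS and gentamicin at 37 °C under 5% CO2, and plated at 4,000-20,000 cells/well. After”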

[5] = test system: CWR22R; test: Antiproliferative activity against human 22Rv1 cells assessed as T/C value at 1 x 10^2 uM incubated for 96 hrs by propidium iodide based 2D monolayer assay; summary of the method: as §1
[6] = test system: DU-145; test: Antiproliferative activity against human DU145 cells assessed as T/C value at 1 x 10^-1 uM incubated for 96 hrs by propidium iodide based 2D monolayer assay
Summary of the method: as §1, with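 “After” for “Cells were kept in RPMI 1640 with 25 mM HEPES, 10% FCS and gentamicin at 37 °C under 5% CO2, and plated at 4,000-20,000 cells/well. After”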

[7] = test system: VCaP; test: Antiproliferative activity against human VCaP cells assessed as T/C value at 3.2 x 10^-1 uM incubated for 96 hrs by propidium iodide based 2D monolayer assay
Summary of the method: (§2)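 VCaP cells in RPMI 1640 with 10% FCS at 37 °C, 5% CO2, seeded 4,000–20,000 cells/well and left 24 h before dosing. Compounds from DMSO stocks were diluted in half-log steps in medium, 10 concentrations 0.0032–100 μM, triplicate wells, max 0.3% DMSO. After 96 h, cells were washed, stained with 7 μg/ml propidium iodide plus 0.1% Triton X-100 for 1–2 h at room temperature, and fluorescence read at ex 530/em 620 nm.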

[8] = test system: CWR22R; test: Antiproliferative activity against human 22Rv1 cells assessed as T/C value at 1 x 10^-2 uM incubated for 96 hrs by propidium iodide based 2D monolayer assay; summary of the method: as §1
[9] = test system: VCaP; test: Antiproliferative activity against human VCaP cells assessed as reduction in cell growth incubated for 96 hrs by propidium iodide based 2D monolayer assay; summary of the method: as §2
[10] = test system: DU-145; test: Antiproliferative activity against human DU145 cells assessed as T/C value at 1 x 10^1 uM incubated for 96 hrs by propidium iodide based 2D monolayer assay
Summary of the method: as §1, with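 “After” for “Cells were kept in RPMI 1640 with 25 mM HEPES, 10% FCS and gentamicin at 37 °C under 5% CO2, and plated at 4,000-20,000 cells/well. After”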

[11] = test system: DU-145; test: Antiproliferative activity against human DU145 cells assessed as T/C value at 1 uM incubated for 96 hrs by propidium iodide based 2D monolayer assay
Summary of the method: as §1, with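 “After” for “Cells were kept in RPMI 1640 with 25 mM HEPES, 10% FCS and gentamicin at 37 °C under 5% CO2, and plated at 4,000-20,000 cells/well. After”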

[12] = test system: CWR22R; test: Antiproliferative activity against human 22Rv1 cells assessed as T/C value at 3.2 uM incubated for 96 hrs by propidium iodide based 2D monolayer assay; summary of the method: as §1
[13] = test system: CWR22R; test: Antiproliferative activity against human 22Rv1 cells assessed as T/C value at 3.2 x 10^1 uM incubated for 96 hrs by propidium iodide based 2D monolayer assay; summary of the method: as §1
[14] = test system: DU-145; test: Antiproliferative activity against human DU145 cells assessed as T/C value at 3.2 x 10^-1 uM incubated for 96 hrs by propidium iodide based 2D monolayer assay
Summary of the method: as §1, with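 “After” for “Cells were kept in RPMI 1640 with 25 mM HEPES, 10% FCS and gentamicin at 37 °C under 5% CO2, and plated at 4,000-20,000 cells/well. After”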

[15] = test system: CWR22R; test: Antiproliferative activity against human 22Rv1 cells assessed as T/C value at 1 uM incubated for 96 hrs by propidium iodide based 2D monolayer assay; summary of the method: as §1
[16] = test system: VCaP; test: Antiproliferative activity against human VCaP cells assessed as T/C value at 1 uM incubated for 96 hrs by propidium iodide based 2D monolayer assay; summary of the method: as §1
[17] = test system: LNCaP; test: Antiproliferative activity against human LNCAP cells assessed as T/C value at 3.2 x 10^-1 uM incubated for 96 hrs by propidium iodide based 2D monolayer assay; summary of the method: as §1
[18] = test system: VCaP; test: Antiproliferative activity against human VCaP cells assessed as T/C value at 3.2 uM incubated for 96 hrs by propidium iodide based 2D monolayer assay; summary of the method: as §1
[19] = test system: DU-145; test: Antiproliferative activity against human DU145 cells assessed as T/C value at 3.2 x 10^1 uM incubated for 96 hrs by propidium iodide based 2D monolayer assay; summary of the method: as §1
[20] = test system: VCaP; test: Antiproliferative activity against human VCaP cells assessed as T/C value at 1 x 10^-2 uM incubated for 96 hrs by propidium iodide based 2D monolayer assay; summary of the method: as §1
[21] = test system: LNCaP; test: Antiproliferative activity against human LNCAP cells assessed as T/C value at 3.2 x 10^-2 uM incubated for 96 hrs by propidium iodide based 2D monolayer assay; summary of the method: as §1
[22] = test system: CWR22R; test: Antiproliferative activity against human 22Rv1 cells assessed as T/C value at 3.2 x 10^-2 uM incubated for 96 hrs by propidium iodide based 2D monolayer assay; summary of the method: as §1
[23] = test system: VCaP; test: Antiproliferative activity against human VCaP cells assessed as T/C value at 1 x 10^1 uM incubated for 96 hrs by propidium iodide based 2D monolayer assay; summary of the method: as §1
[24] = test system: DU-145; test: Antiproliferative activity against human DU145 cells assessed as T/C value at 3.2 x 10^-3 uM incubated for 96 hrs by propidium iodide based 2D monolayer assay
Summary of the method: as §1, with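 “After” for “Cells were kept in RPMI 1640 with 25 mM HEPES, 10% FCS and gentamicin at 37 °C under 5% CO2, and plated at 4,000-20,000 cells/well. After”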

[25] = test system: LNCaP; test: Antiproliferative activity against human LNCAP cells assessed as T/C value at 3.2 x 10^1 uM incubated for 96 hrs by propidium iodide based 2D monolayer assay; summary of the method: as §1
[26] = test system: VCaP; test: Antiproliferative activity against human VCaP cells assessed as T/C value at 3.2 x 10^-2 uM incubated for 96 hrs by propidium iodide based 2D monolayer assay; summary of the method: as §2
[27] = test system: CWR22R; test: Antiproliferative activity against human 22Rv1 cells assessed as T/C value at 1 x 10^-1 uM incubated for 96 hrs by propidium iodide based 2D monolayer assay; summary of the method: as §1
[28] = test system: DU-145; test: Antiproliferative activity against human DU145 cells assessed as reduction in cell growth incubated for 96 hrs by propidium iodide based 2D monolayer assay; conditions: DU-145, 96 h
Summary of the method: as §1, with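 “After” for “Cells were kept in RPMI 1640 with 25 mM HEPES, 10% FCS and gentamicin at 37 °C under 5% CO2, and plated at 4,000-20,000 cells/well. After”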

[29] = test system: CWR22R; test: Antiproliferative activity against human 22Rv1 cells assessed as T/C value at 3.2 x 10^-1 uM incubated for 96 hrs by propidium iodide based 2D monolayer assay; summary of the method: as §1
[30] = test system: DU-145; test: Antiproliferative activity against human DU145 cells assessed as T/C value at 3.2 uM incubated for 96 hrs by propidium iodide based 2D monolayer assay; summary of the method: as §1
[31] = test system: DU-145; test: Antiproliferative activity against human DU145 cells assessed as T/C value at 3.2 x 10^-2 uM incubated for 96 hrs by propidium iodide based 2D monolayer assay
Summary of the method: as §1, with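 “After” for “Cells were kept in RPMI 1640 with 25 mM HEPES, 10% FCS and gentamicin at 37 °C under 5% CO2, and plated at 4,000-20,000 cells/well. After”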

Row | Compound | T/C [1] | T/C [2] | T/C [3] | IC50 [4] | IC70 [4] | T/C [5] | T/C [6] | T/C [7] | T/C [8] | IC50 [9] | IC70 [9] | T/C [10] | T/C [11] | T/C [12] | T/C [13] | T/C [14] | T/C [15] | T/C [16] | T/C [17] | T/C [18] | also measured
1 | CC1(C)C(=O)N(c2ccc(C#N)cc2C(F)(F)F)C(=S)N1c1ccc(S(F)(F)(F)(F)F)cc1 | 12% | 25% | 111% | 5.4 µM | 8.45 µM | 12% | 114% | 89% | 104% | 100 µM | > 100 µM | 53% | 104% | 78% | 17% | 115% | 99% | 85% | 82% | 74% | T/C [19]: 37%; T/C [20]: 100%; T/C [21]: 78%; T/C [22]: 104%; T/C [23]: 59%; T/C [24]: 105%; T/C [25]: 10%; T/C [26]: 103%; T/C [27]: 98%; IC50 [28]: 12.7 µM; IC70 [28]: 29.1 µM; T/C [29]: 101%; T/C [30]: 102%; T/C [31]: 111%
2 | CC1(C)C(=O)N(c2cccc(S(F)(F)(F)(F)F)c2)C(=S)N1c1cccc(C(F)(F)F)c1 | 23% | 69% | 94% | 100 µM | > 100 µM | 55% | 101% | 87% | 96% | 100 µM | > 100 µM | 83% | 108% | 79% | 58% | 108% | 85% | 84% | 80% | 71% | T/C [19]: 85%; T/C [20]: 82%; T/C [21]: 73%; T/C [22]: 96%; T/C [23]: 74%; T/C [24]: 101%; T/C [25]: 33%; T/C [26]: 87%; T/C [27]: 96%; IC50 [28]: 100 µM; IC70 [28]: > 100 µM; T/C [29]: 98%; T/C [30]: 105%; T/C [31]: 96%
